≈ marks a conversion by molar mass, not a printed value.
Legend:
[1] = test system: Trichophyton mentagrophytes; test: Antifungal activity against Trichophyton mentagrophytes 445 after 120 hr by microdilution broth method; assay type: functional; conditions: Trichophyton mentagrophytes, 445, 120 h
How it was run: (§1)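 Broth microdilution in RPMI 1640 buffered to pH 7.0 with 0.165 M MOPS; compounds in DMSO, with compound-free controls. Strain subcultured and kept on Sabouraud dextrose agar at 4 °C. Conidia were suspended in sterile 0.85% saline, counted in a Bürker chamber to 1.0–5.0×10⁵ cfu ml⁻¹ stock, and diluted 1:20 in medium. Static incubation at 35 °C. MIC is 80% growth inhibition versus control.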

[2] = test system: Mycobacterium tuberculosis; test: Antimycobacterial activity against Mycobacterium tuberculosis H37Rv ATCC 27294 at 12.5 ug/ml by microplate alamar blue assay relative to control; assay type: functional
[3] = test system: Trichophyton mentagrophytes; test: Antifungal activity against Trichophyton mentagrophytes 445 after 72 hr by microdilution broth method; assay type: functional; conditions: Trichophyton mentagrophytes, 445, 72 h; how it was run: as §1
Chlorella vulgaris [4] = test: Inhibition of photosynthesis in Chlorella vulgaris chloroplast assessed as reduction of oxygen evolution rate after 4 hr by spectrophotometric analysis; assay type: functional
Spinacia oleracea = test: Inhibition of photosynthesis in Spinacia oleracea (spinach) chloroplast assessed as reduction of oxygen evolution rate after 4 hr by spectrophotometric analysis; assay type: functional
How it was run: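 Oxygen evolution rate was measured in spinach chloroplasts at 30 mg l⁻¹, read spectrophotometrically with 2,6-dichlorophenol–indophenol as electron acceptor.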

Chlorella vulgaris [5] = test: Inhibition of photosynthesis in Chlorella vulgaris assessed as reduction of chlorophyll production at 0.1 mM/l after 7 days by spectrophotometric analysis; assay type: functional; conditions: 168 h
How it was run: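 Statically cultured Chlorella vulgaris suspensions were exposed to 0.1 mmol l⁻¹ compound, with 1% solvent in samples and control. After 7 days, chlorophyll was extracted into N,N-dimethylformamide and quantified spectrophotometrically.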

Candida tropicalis [6] = test: Antifungal activity against Candida tropicalis 156 after 24 hr by microdilution broth method; assay type: functional; conditions: Candida tropicalis, 156, 24 h
How it was run: (§2)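 Broth microdilution in RPMI 1640 buffered to pH 7.0 with 0.165 M MOPS; compounds dissolved in DMSO; drug-free controls included. Strains were kept on Sabouraud dextrose agar at 4 °C and passaged onto SDA before testing. Yeasts, conidia or sporangiospores were suspended in 0.85% saline to a stock of 1.0–5.0×10⁵ cfu ml⁻¹, then diluted 1:20 in medium. Plates were incubated statically at 35 °C.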

Nakaseomyces glabratus [7] = test: Antifungal activity against Candida glabrata 20/I after 48 hr by microdilution broth method; assay type: functional; how it was run: as §2
Trichosporon beigelii [8] = test: Antifungal activity against Trichosporon beigelii 1188 after 48 hr by microdilution broth method; assay type: functional; conditions: Trichosporon beigelii, 1188, 48 h; how it was run: as §2
Trichosporon beigelii [9] = test: Antifungal activity against Trichosporon beigelii 1188 after 24 hr by microdilution broth method; assay type: functional; conditions: Trichosporon beigelii, 1188, 24 h; how it was run: as §2
Lichtheimia corymbifera [10] = test: Antifungal activity against Lichtheimia corymbifera 272 after 48 hr by microdilution broth method; assay type: functional; conditions: Lichtheimia corymbifera, 272, 48 h; how it was run: as §2
Candida tropicalis [11] = test: Antifungal activity against Candida tropicalis 156 after 48 hr by microdilution broth method; assay type: functional; conditions: Candida tropicalis, 156, 48 h; how it was run: as §2
Aspergillus fumigatus [12] = test: Antifungal activity against Aspergillus fumigatus 231 after 24 hr by microdilution broth method; assay type: functional; conditions: Aspergillus fumigatus, 231, 24 h; how it was run: as §2
Pichia kudriavzevii [13] = test: Antifungal activity against Pichia kudriavzevii E 28 after 24 hr by microdilution broth method; assay type: functional; conditions: E 28, 24 h; how it was run: as §2
Candida albicans [14] = test: Antifungal activity against Candida albicans ATCC 44859 after 24 hr by microdilution broth method; assay type: functional; conditions: ATCC 44859, 24 h; how it was run: as §2
Candida albicans [15] = test: Antifungal activity against Candida albicans ATCC 44859 after 48 hr by microdilution broth method; assay type: functional; conditions: ATCC 44859, 48 h; how it was run: as §2
Lichtheimia corymbifera [16] = test: Antifungal activity against Lichtheimia corymbifera 272 after 24 hr by microdilution broth method; assay type: functional; conditions: Lichtheimia corymbifera, 272, 24 h; how it was run: as §2
Aspergillus fumigatus [17] = test: Antifungal activity against Aspergillus fumigatus 231 after 48 hr by microdilution broth method; assay type: functional; conditions: Aspergillus fumigatus, 231, 48 h; how it was run: as §2
Nakaseomyces glabratus [18] = test: Antifungal activity against Candida glabrata 20/I after 24 hr by microdilution broth method; assay type: functional; how it was run: as §2
Pichia kudriavzevii [19] = test: Antifungal activity against Pichia kudriavzevii E 28 after 48 hr by microdilution broth method; assay type: functional; conditions: E 28, 48 h; how it was run: as §2

Row | Compound | MIC80 [1] [µM] | inhibition at 12.5 µg/mL [2] [%] | MIC80 [3] [µM] | IC50 (Chlorella vulgaris [4]) [µM] | IC50 (Spinacia oleracea) [µM] | inhibition at 100 µM (Chlorella vulgaris [5]) [%] | further results
1 | O=C(/C=C/c1ccc(O)cc1)c1cnccn1 | 125 (≈ 28.3 µg/mL) | 42 | 62.5 (≈ 14.1 µg/mL) | – | – | – | –
2 | CC(C)Cc1cnc(C(=O)/C=C/c2ccc(O)cc2)cn1 | > 500 | 63 | > 500 | 232 | 235 | 35 | –
3 | CCCCc1cnc(C(=O)/C=C/c2ccc(O)cc2)cn1 | 62.5 (≈ 17.6 µg/mL) | 51 | 31.2 (≈ 8.82 µg/mL) | 265 | 306 | 10 | –
4 | CCCc1cnc(C(=O)/C=C/c2ccc(O)cc2)cn1 | 62.5 (≈ 16.8 µg/mL) | 35 | 31.2 (≈ 8.38 µg/mL) | 514 | 399 | 12 | –
5 | CN(C)c1ccc(/C=C/C(=O)c2cnccn2)cc1 | > 62.5 | 26 | > 62.5 | – | – | – | –
6 | CC(C)Cc1cnc(C(=O)/C=C/c2ccc(N(C)C)cc2)cn1 | > 250 | 10 | 250 (≈ 77.4 µg/mL) | – | – | – | –
7 | CCCCc1cnc(C(=O)/C=C/c2ccc(N(C)C)cc2)cn1 | > 250 | 0 | > 250 | – | – | – | –
8 | CCCc1cnc(C(=O)/C=C/c2ccc(N(C)C)cc2)cn1 | > 250 | 8 | > 250 | – | – | – | –
9 | CCCCCCCCSc1cc(C(N)=S)ccn1 | – | – | – | 48 | 72 | 100 | –
10 | CC(C)(C)c1ncc(C(=O)Nc2cc(O)cc(Cl)c2)nc1Cl | – | – | – | 99 | 105 | – | –
11 | CC(C)(C)c1cnc(C(=O)Nc2cccc(O)c2)cn1 | – | – | – | 329 | 478 | – | –
12 | COc1cc(/C=C/C(=O)c2cnccn2)ccc1O | – | 35 | 125 (≈ 32 µg/mL) | – | – | – | –
13 | COc1cc(/C=C/C(=O)c2cnc(CC(C)C)cn2)ccc1O | – | 53 | 250 (≈ 78.1 µg/mL) | – | – | – | –
14 | CCCCc1cnc(C(=O)/C=C/c2ccc(O)c(OC)c2)cn1 | – | 45 | > 100 | – | – | – | –
15 | CCCc1cnc(C(=O)/C=C/c2ccc(O)c(OC)c2)cn1 | – | 20 | > 125 | – | – | – | –
16 | O=C(/C=C/c1ccccc1O)c1cnccn1 | 31.2 (≈ 7.07 µg/mL) | 55 | 15.6 (≈ 3.53 µg/mL) | – | – | – | MIC80 (Candida tropicalis [6]): 125 µM (≈ 28.3 µg/mL); MIC80 (Nakaseomyces glabratus [7]): 250 µM (≈ 56.6 µg/mL); MIC80 (Trichosporon beigelii [8]): 250 µM (≈ 56.6 µg/mL); MIC80 (Trichosporon beigelii [9]): 125 µM (≈ 28.3 µg/mL); MIC80 (Lichtheimia corymbifera [10]): 250 µM (≈ 56.6 µg/mL); MIC80 (Candida tropicalis [11]): 250 µM (≈ 56.6 µg/mL); MIC80 (Aspergillus fumigatus [12]): 125 µM (≈ 28.3 µg/mL); MIC80 (Pichia kudriavzevii [13]): 125 µM (≈ 28.3 µg/mL); MIC80 (Candida albicans [14]): 62.5 µM (≈ 14.1 µg/mL); MIC80 (Candida albicans [15]): 62.5 µM (≈ 14.1 µg/mL); MIC80 (Lichtheimia corymbifera [16]): 125 µM (≈ 28.3 µg/mL); MIC80 (Aspergillus fumigatus [17]): 250 µM (≈ 56.6 µg/mL); MIC80 (Nakaseomyces glabratus [18]): 125 µM (≈ 28.3 µg/mL); MIC80 (Pichia kudriavzevii [19]): 250 µM (≈ 56.6 µg/mL)
17 | CC(C)Cc1cnc(C(=O)/C=C/c2ccccc2O)cn1 | – | 20 | 31.2 (≈ 8.82 µg/mL) | 63 | 144 | 92 | –
18 | CCCCc1cnc(C(=O)/C=C/c2ccccc2O)cn1 | 15.6 (≈ 4.41 µg/mL) | 33 | 3.91 (≈ 1.1 µg/mL) | 147 | 184 | 89 | –
19 | CCCc1cnc(C(=O)/C=C/c2ccccc2O)cn1 | 7.81 (≈ 2.1 µg/mL) | 50 | 7.81 (≈ 2.1 µg/mL) | 100 | 187 | 68 | –
20 | CC(=O)N1CCN(c2ccc(OCC3COC(Cn4ccnc4)(c4ccc(Cl)cc4Cl)O3)cc2)CC1 (centres undefined) [KETOCONAZOLE] | 1.95 (≈ 1.04 µg/mL) | – | 0.24 (≈ 0.128 µg/mL) | – | – | – | MIC80 (Candida tropicalis [6]): 3.91 µM (≈ 2.08 µg/mL); MIC80 (Nakaseomyces glabratus [7]): 1.95 µM (≈ 1.04 µg/mL); MIC80 (Trichosporon beigelii [8]): ≤ 0.06 µM; MIC80 (Trichosporon beigelii [9]): ≤ 0.06 µM; MIC80 (Lichtheimia corymbifera [10]): 15.6 µM (≈ 8.31 µg/mL); MIC80 (Candida tropicalis [11]): 7.81 µM (≈ 4.15 µg/mL); MIC80 (Aspergillus fumigatus [12]): 7.81 µM (≈ 4.15 µg/mL); MIC80 (Pichia kudriavzevii [13]): 1.95 µM (≈ 1.04 µg/mL); MIC80 (Candida albicans [14]): ≤ 0.06 µM; MIC80 (Candida albicans [15]): ≤ 0.06 µM; MIC80 (Lichtheimia corymbifera [16]): 15.6 µM (≈ 8.31 µg/mL); MIC80 (Aspergillus fumigatus [17]): 7.81 µM (≈ 4.15 µg/mL); MIC80 (Nakaseomyces glabratus [18]): 0.49 µM (≈ 0.26 µg/mL); MIC80 (Pichia kudriavzevii [19]): 1.95 µM (≈ 1.04 µg/mL)
21 | NC(=O)c1cnccn1 [PYRAZINAMIDE] | – | 100 | – | – | – | – | –
